# Results from ChEMBL document CHEMBL1150802, “Ampicillin-resistant non-beta-lactamase-producing Haemophilus influenzae in Spain: recent emergence of clonal isolates with increased resistance to cefotaxime and cefixime” (2007).
# What was measured:
# Type in all cases: functional
# Haemophilus influenzae [1] = assay: Antibacterial activity against beta-lactamase nonproducing ampicillin resistant Haemophilus influenzae group IId isolates with acrR mutation by broth microdilution method
# Haemophilus influenzae [2] = assay: Antibacterial activity against beta-lactamase nonproducing ampicillin resistant Haemophilus influenzae group IIc isolates with acrR base C insertion behind nucleotide 496 by broth microdilution method
# Haemophilus influenzae [3] = assay: Antibacterial activity against beta-lactamase producing amoxicillin-clavulanic acid-resistant Haemophilus influenzae isolate assessed as percent resistant isolates by broth microdilution method
# Procedure, shortened: (§1)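 Clinical isolates were tested by broth microdilution in Haemophilus test medium following CLSI guidelines, with H. influenzae ATCC 49247 as the QC strain. β-Lactamase was detected by chromogenic nitrocefin test. ftsI was PCR-amplified and sequenced across nt 936–1640 (aa 327–540). Classes: BLNAS (no mechanism), BLNAR (ftsI substitutions), BLPAR (β-lactamase only), BLPACR (both). Agents tested were amoxicillin, amoxicillin-clavulanate (2:1), cefaclor, cefuroxime, cefotaxime and cefixime.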
# Haemophilus influenzae [4] = assay: Antibacterial activity against beta-lactamase nonproducing ampicillin resistant Haemophilus influenzae group IIc isolates with acrR aminoacid substitution mutation by broth microdilution method
# Haemophilus influenzae [5] = assay: Antibacterial activity against Haemophilus influenzae group IIc isolates with ftsI gene mutation by broth microdilution method; procedure, shortened: as §1
# Haemophilus influenzae [6] = assay: Antibacterial activity against beta-lactamase nonproducing ampicillin resistant Haemophilus influenzae isolate by broth microdilution method; procedure, shortened: as §1
# Haemophilus influenzae [7] = assay: Antibacterial activity against beta-lactamase nonproducing ampicillin resistant Haemophilus influenzae group IIc isolates with acrR TTA>TGA mutation at 521 position by broth microdilution method
# Haemophilus influenzae [8] = assay: Antibacterial activity against Haemophilus influenzae group I isolates with ftsI gene mutation by broth microdilution method; procedure, shortened: as §1
# Haemophilus influenzae [9] = assay: Antibacterial activity against beta-lactamase nonproducing ampicillin susceptible Haemophilus influenzae isolate by broth microdilution method; procedure, shortened: as §1
# Haemophilus influenzae [10] = assay: Antibacterial activity against Haemophilus influenzae group III-like isolates with ftsI gene mutation by broth microdilution method; procedure, shortened: as §1
# Haemophilus influenzae [11] = assay: (§2) Antibacterial activity against beta-lactamase nonproducing ampicillin resistant Haemophilus influenzae group IIa isolates with acrR aminoacid substitution mutation by broth microdilution method
# Haemophilus influenzae [12] = assay: Antibacterial activity against beta-lactamase positive ampicillin resistant Haemophilus influenzae isolate assessed as percent resistant isolates by broth microdilution method; procedure, shortened: as §1
# Haemophilus influenzae [13] = assay: Antibacterial activity against beta-lactamase nonproducing ampicillin resistant Haemophilus influenzae group IIb isolates with acrR mutation by broth microdilution method
# Haemophilus influenzae [14] = assay: as §2; remark: listed apart in the source
# Haemophilus influenzae [15] = assay: Antibacterial activity against beta-lactamase nonproducing ampicillin susceptible Haemophilus influenzae isolate assessed as percent susceptible isolates by broth microdilution method
# Procedure, shortened: (§3)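 Broth microdilution in Haemophilus test medium per CLSI guidelines on clinical isolates, with H. influenzae ATCC 49247 as quality-control strain; β-lactamase production detected by nitrocefin chromogenic cephalosporin test; isolates classed by β-lactamase status and ftsI (PBP 3) sequencing of amino acids 327 to 540. Agents tested: amoxicillin, amoxicillin-clavulanic acid (2:1), cefaclor, cefuroxime, cefotaxime, cefixime.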
# Haemophilus influenzae [16] = assay: Antibacterial activity against beta-lactamase nonproducing ampicillin resistant Haemophilus influenzae isolate assessed as percent resistant isolates by broth microdilution method; procedure, shortened: as §1
# Haemophilus influenzae [17] = assay: Antibacterial activity against Haemophilus influenzae group IId isolates with ftsI gene mutation by broth microdilution method; procedure, shortened: as §1
# Haemophilus influenzae [18] = assay: Antibacterial activity against beta-lactamase nonproducing ampicillin susceptible Haemophilus influenzae isolate assessed as percent resistant isolates by broth microdilution method; procedure, shortened: as §1
# Haemophilus influenzae [19] = assay: Antibacterial activity against beta-lactamase producing amoxicillin-clavulanic acid-resistant Haemophilus influenzae isolate assessed as percent susceptible isolates by broth microdilution method; procedure, shortened: as §3
# Haemophilus influenzae [20] = assay: Antibacterial activity against beta-lactamase producing amoxicillin-clavulanic acid-resistant Haemophilus influenzae isolate by broth microdilution method; procedure, shortened: as §1
# Haemophilus influenzae [21] = assay: Antibacterial activity against beta-lactamase nonproducing ampicillin resistant Haemophilus influenzae group IIc isolates with acrR TTA>TGA mutation at 425 position by broth microdilution method
# Haemophilus influenzae [22] = assay: Antibacterial activity against beta-lactamase nonproducing ampicillin resistant Haemophilus influenzae group IIb isolates with acrR aminoacid substitution mutation by broth microdilution method
# Haemophilus influenzae [23] = assay: Antibacterial activity against beta-lactamase nonproducing ampicillin resistant Haemophilus influenzae isolate assessed as percent susceptible isolates by broth microdilution method; procedure, shortened: as §1
# Haemophilus influenzae [24] = assay: Antibacterial activity against beta-lactamase nonproducing ampicillin resistant Haemophilus influenzae group IIc isolates with acrR mutation by broth microdilution method
# Haemophilus influenzae [25] = assay: Antibacterial activity against Haemophilus influenzae group IIa isolates with ftsI gene mutation by broth microdilution method; procedure, shortened: as §1
# Haemophilus influenzae [26] = assay: Antibacterial activity against beta-lactamase positive ampicillin resistant Haemophilus influenzae isolate by broth microdilution method; procedure, shortened: as §1
# Haemophilus influenzae [27] = assay: Antibacterial activity against beta-lactamase nonproducing ampicillin resistant Haemophilus influenzae group IIc isolates with acrR baseC insertion mutation by broth microdilution method
# Haemophilus influenzae [28] = assay: Antibacterial activity against beta-lactamase nonproducing ampicillin resistant Haemophilus influenzae group I isolates with acrR ATT deletion behind nucleotide 170 by broth microdilution method
# Haemophilus influenzae [29] = assay: Antibacterial activity against Haemophilus influenzae group IIb isolates with ftsI gene mutation by broth microdilution method; procedure, shortened: as §1
# Haemophilus influenzae [30] = assay: Antibacterial activity against beta-lactamase nonproducing ampicillin resistant Haemophilus influenzae group IIc isolates with acrR base A insertion behind nucleotide 361 by broth microdilution method
# Haemophilus influenzae [31] = assay: Antibacterial activity against beta-lactamase positive ampicillin resistant Haemophilus influenzae isolate assessed as percent susceptible isolates by broth microdilution method; procedure, shortened: as §1
smiles,measurement,setting,value
CC1(C)S[C@@H]2[C@H](NC(=O)[C@H](N)c3ccccc3)C(=O)N2[C@H]1C(=O)O [AMPICILLIN],MIC,Haemophilus influenzae [1],1 µg/mL
same,MIC,Haemophilus influenzae [2],0.5 µg/mL
same,Activity,Haemophilus influenzae [3],100%
same,MIC,Haemophilus influenzae [4],2 µg/mL
same,MIC50,Haemophilus influenzae [5],2 µg/mL
same,MIC90,Haemophilus influenzae [5],2 µg/mL
same,MIC50,Haemophilus influenzae [6],1 µg/mL
same,MIC90,Haemophilus influenzae [6],2 µg/mL
same,MIC,Haemophilus influenzae [7],2 µg/mL
same,MIC,Haemophilus influenzae [8],0.5 µg/mL
same,MIC50,Haemophilus influenzae [8],0.5 µg/mL
same,MIC90,Haemophilus influenzae [8],2 µg/mL
same,MIC,Haemophilus influenzae [9],≤ 0.25 µg/mL
same,MIC50,Haemophilus influenzae [9],≤ 0.25 µg/mL
same,MIC90,Haemophilus influenzae [9],0.5 µg/mL
same,MIC50,Haemophilus influenzae [10],1 µg/mL
same,MIC90,Haemophilus influenzae [10],2 µg/mL
same,MIC,Haemophilus influenzae [11],1 µg/mL
same,Activity,Haemophilus influenzae [12],100%
same,MIC,Haemophilus influenzae [13],1 µg/mL
same,MIC,Haemophilus influenzae [14],4 µg/mL
same,Activity,Haemophilus influenzae [15],98.4%
same,Activity,Haemophilus influenzae [16],50.8%
same,MIC,Haemophilus influenzae [17],0.5 µg/mL
same,MIC50,Haemophilus influenzae [17],0.5 µg/mL
same,MIC90,Haemophilus influenzae [17],2 µg/mL
same,Activity,Haemophilus influenzae [18],1.6%
same,Activity,Haemophilus influenzae [19],0%
same,MIC50,Haemophilus influenzae [20],≥ 32 µg/mL
same,MIC90,Haemophilus influenzae [20],≥ 32 µg/mL
same,MIC,Haemophilus influenzae [21],0.5 µg/mL
same,MIC,Haemophilus influenzae [22],2 µg/mL
same,Activity,Haemophilus influenzae [23],49.2%
same,MIC,Haemophilus influenzae [24],1 µg/mL
same,MIC50,Haemophilus influenzae [25],2 µg/mL
same,MIC90,Haemophilus influenzae [25],4 µg/mL
same,MIC50,Haemophilus influenzae [26],8 µg/mL
same,MIC,Haemophilus influenzae [27],2 µg/mL
same,MIC,Haemophilus influenzae [28],2 µg/mL
same,MIC50,Haemophilus influenzae [29],1 µg/mL
same,MIC90,Haemophilus influenzae [29],2 µg/mL
same,MIC,Haemophilus influenzae [30],1 µg/mL
N[C@@H](C(=O)N[C@@H]1C(=O)N2C(C(=O)O)=C(Cl)CS[C@H]12)c1ccccc1 [CEFACLOR ANHYDROUS],Activity,Haemophilus influenzae [3],24.3%
same,MIC50,Haemophilus influenzae [5],8 µg/mL
same,MIC50,Haemophilus influenzae [6],4 µg/mL
same,MIC,Haemophilus influenzae [8],2 µg/mL
same,MIC50,Haemophilus influenzae [8],2 µg/mL
same,MIC90,Haemophilus influenzae [8],8 µg/mL
same,MIC50,Haemophilus influenzae [9],2 µg/mL
same,MIC90,Haemophilus influenzae [9],4 µg/mL
same,MIC50,Haemophilus influenzae [10],4 µg/mL
same,Activity,Haemophilus influenzae [12],8.9%
same,Activity,Haemophilus influenzae [15],100%
same,Activity,Haemophilus influenzae [16],12.1%
same,Activity,Haemophilus influenzae [31],91.1%
same,MIC50,Haemophilus influenzae [17],2 µg/mL
same,MIC90,Haemophilus influenzae [17],8 µg/mL
same,Activity,Haemophilus influenzae [18],0%
same,Activity,Haemophilus influenzae [19],75.7%
same,MIC50,Haemophilus influenzae [20],4 µg/mL
same,MIC90,Haemophilus influenzae [20],≥ 16 µg/mL
same,Activity,Haemophilus influenzae [23],87.9%
same,MIC50,Haemophilus influenzae [25],8 µg/mL
same,MIC50,Haemophilus influenzae [26],4 µg/mL
same,MIC90,Haemophilus influenzae [26],8 µg/mL
same,MIC50,Haemophilus influenzae [29],4 µg/mL
C=CC1=C(C(=O)O)N2C(=O)[C@@H](NC(=O)/C(=N\OCC(=O)O)c3csc(N)n3)[C@H]2SC1 [CEFIXIME],Activity,Haemophilus influenzae [3],0%
same,MIC50,Haemophilus influenzae [5],0.06 µg/mL
same,MIC90,Haemophilus influenzae [5],0.12 µg/mL
same,MIC50,Haemophilus influenzae [6],0.06 µg/mL
same,MIC90,Haemophilus influenzae [6],0.25 µg/mL
same,MIC,Haemophilus influenzae [8],0.06 µg/mL
same,MIC50,Haemophilus influenzae [8],0.06 µg/mL
same,MIC90,Haemophilus influenzae [8],0.12 µg/mL
same,MIC50,Haemophilus influenzae [9],0.06 µg/mL
same,MIC90,Haemophilus influenzae [9],0.06 µg/mL
same,MIC50,Haemophilus influenzae [10],1 µg/mL
same,MIC90,Haemophilus influenzae [10],4 µg/mL
same,Activity,Haemophilus influenzae [12],0%
same,Activity,Haemophilus influenzae [15],100%
same,Activity,Haemophilus influenzae [16],1%
same,MIC50,Haemophilus influenzae [17],0.06 µg/mL
same,MIC90,Haemophilus influenzae [17],0.12 µg/mL
same,Activity,Haemophilus influenzae [18],0%
same,Activity,Haemophilus influenzae [19],100%
same,MIC50,Haemophilus influenzae [20],0.06 µg/mL
same,MIC90,Haemophilus influenzae [20],0.12 µg/mL
same,Activity,Haemophilus influenzae [23],99%
same,MIC50,Haemophilus influenzae [25],0.06 µg/mL
same,MIC90,Haemophilus influenzae [25],0.25 µg/mL
same,MIC50,Haemophilus influenzae [26],≤ 0.01 µg/mL
same,MIC90,Haemophilus influenzae [26],0.06 µg/mL
same,MIC50,Haemophilus influenzae [29],0.06 µg/mL
same,MIC90,Haemophilus influenzae [29],0.12 µg/mL
CO/N=C(\C(=O)N[C@@H]1C(=O)N2C(C(=O)O)=C(COC(C)=O)CS[C@H]12)c1csc(N)n1 [CEFOTAXIME],Activity,Haemophilus influenzae [3],0%
same,MIC50,Haemophilus influenzae [5],0.06 µg/mL
same,MIC90,Haemophilus influenzae [5],0.12 µg/mL
same,MIC50,Haemophilus influenzae [6],0.06 µg/mL
same,MIC90,Haemophilus influenzae [6],0.25 µg/mL
same,MIC50,Haemophilus influenzae [8],0.03 µg/mL
same,MIC90,Haemophilus influenzae [8],0.12 µg/mL
same,MIC,Haemophilus influenzae [9],≤ 0.01 µg/mL
same,MIC50,Haemophilus influenzae [9],≤ 0.01 µg/mL
same,MIC90,Haemophilus influenzae [9],0.06 µg/mL
same,MIC50,Haemophilus influenzae [10],0.5 µg/mL
same,MIC90,Haemophilus influenzae [10],4 µg/mL
same,Activity,Haemophilus influenzae [12],0%
same,Activity,Haemophilus influenzae [15],100%
same,Activity,Haemophilus influenzae [16],1%
same,MIC50,Haemophilus influenzae [17],0.03 µg/mL
same,MIC90,Haemophilus influenzae [17],0.12 µg/mL
same,Activity,Haemophilus influenzae [18],0%
same,Activity,Haemophilus influenzae [19],100%
same,MIC50,Haemophilus influenzae [20],0.03 µg/mL
same,MIC90,Haemophilus influenzae [20],0.06 µg/mL
same,Activity,Haemophilus influenzae [23],99%
same,MIC50,Haemophilus influenzae [25],0.06 µg/mL
same,MIC90,Haemophilus influenzae [25],0.25 µg/mL
same,MIC90,Haemophilus influenzae [26],0.06 µg/mL
same,MIC50,Haemophilus influenzae [29],0.06 µg/mL
same,MIC90,Haemophilus influenzae [29],0.12 µg/mL
CO/N=C(\C(=O)N[C@@H]1C(=O)N2C(C(=O)O)=C(COC(N)=O)CS[C@H]12)c1ccco1 [CEFUROXIME],Activity,Haemophilus influenzae [3],0%
same,MIC50,Haemophilus influenzae [5],2 µg/mL
same,MIC90,Haemophilus influenzae [5],2 µg/mL
same,MIC50,Haemophilus influenzae [6],2 µg/mL
same,MIC90,Haemophilus influenzae [6],4 µg/mL
same,MIC,Haemophilus influenzae [8],0.5 µg/mL
same,MIC50,Haemophilus influenzae [8],0.5 µg/mL
same,MIC90,Haemophilus influenzae [8],2 µg/mL
same,MIC50,Haemophilus influenzae [9],0.5 µg/mL
same,MIC90,Haemophilus influenzae [9],1 µg/mL
same,MIC50,Haemophilus influenzae [10],4 µg/mL
same,MIC90,Haemophilus influenzae [10],8 µg/mL
same,Activity,Haemophilus influenzae [12],0%
same,Activity,Haemophilus influenzae [15],100%
same,Activity,Haemophilus influenzae [16],2%
same,MIC,Haemophilus influenzae [17],0.5 µg/mL
same,MIC50,Haemophilus influenzae [17],0.5 µg/mL
same,MIC90,Haemophilus influenzae [17],4 µg/mL
same,Activity,Haemophilus influenzae [18],0%
same,Activity,Haemophilus influenzae [19],100%
same,MIC50,Haemophilus influenzae [20],1 µg/mL
same,MIC90,Haemophilus influenzae [20],2 µg/mL
same,Activity,Haemophilus influenzae [23],98%
same,MIC50,Haemophilus influenzae [25],2 µg/mL
same,MIC90,Haemophilus influenzae [25],4 µg/mL
same,MIC50,Haemophilus influenzae [26],1 µg/mL
same,MIC90,Haemophilus influenzae [26],1 µg/mL
same,MIC50,Haemophilus influenzae [29],2 µg/mL
same,MIC90,Haemophilus influenzae [29],2 µg/mL
